Reference: ChEMBL document CHEMBL1671677, “Role of AbeS, a novel efflux pump of the SMR family of transporters, in resistance to antimicrobial agents in Acinetobacter baumannii” (2009)
In brackets after ≈: the same amount, converted by molar mass. Activity calls are given as the source filed them.

Key:
[1] = tested on: Escherichia coli; assay: Antibacterial activity against Escherichia coli KAM32 harboring plasmid pUC18 by CLSI broth microdilution method; assay type: functional
[2] = tested on: Escherichia coli; assay: Antibacterial activity against Escherichia coli KAM32 harboring recombinant plasmid pVBS1 encoding Acinetobacter baumannii abeS gene by CLSI broth microdilution method; assay type: functional
[3] = tested on: Acinetobacter baumannii; assay: Antibacterial activity against Acinetobacter baumannii AC0037 by CLSI broth microdilution method; assay type: functional
[4] = tested on: Acinetobacter baumannii; assay: Antibacterial activity against abeS-deficient Acinetobacter baumannii AC0037 by CLSI broth microdilution method; assay type: functional
[5] = tested on: Acinetobacter baumannii; assay: Ratio of MIC for Acinetobacter baumannii AC0037 to MIC for abeS-deficient Acinetobacter baumannii AC0037; assay type: functional
Outline: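 MICs were determined by broth dilution and interpreted per CLSI criteria for the parental A. baumannii AC0037 and its abeS null mutant. The mutant was made by electroporating a plasmid carrying abeS disrupted by a kanamycin-resistance cassette, for double homologous recombination, and selected on 50 μg/ml kanamycin plus 80 μg/ml ticarcillin. The ratio is the parental MIC over the mutant MIC.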

[6] = tested on: Acinetobacter baumannii; assay: Antibacterial activity against abeS sigma abeS-deficient Acinetobacter baumannii AC0037 by CLSI broth microdilution method; assay type: functional
[7] = tested on: Escherichia coli; assay: Ratio of MIC for Escherichia coli KAM32 harboring recombinant plasmid pVBS1 encoding Acinetobacter baumannii abeS gene to MIC for Escherichia coli KAM32 harboring plasmid pUC18
[8] = tested on: Escherichia coli; assay: Antibacterial activity against Escherichia coli KAM32 harboring plasmid pUC18 by CLSI broth microdilution method in presence of 25 ug/ml efflux pump inhibitor CCCP; assay type: functional
[9] = tested on: Escherichia coli; assay: Antibacterial activity against Escherichia coli KAM32 harboring recombinant plasmid pVBS1 encoding Acinetobacter baumannii abeS gene by CLSI broth microdilution method in presence of 25 ug/ml efflux pump inhibitor CCCP; assay type: functional
[10] = biological target: T1, QacEdelta1 SMR family efflux pump (Acinetobacter baumannii) (UniProt Q2FD83); assay: Inhibition of Acinetobacter baumannii abeS expressed in Escherichia coli KAM32 assessed as decrease in increase in bromide accumulation
T1 sequence (whole entry): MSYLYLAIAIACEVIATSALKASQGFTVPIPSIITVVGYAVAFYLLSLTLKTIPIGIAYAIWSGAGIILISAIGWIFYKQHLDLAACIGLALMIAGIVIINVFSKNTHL
Outline: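 EtBr accumulation in E. coli KAM32 (lacks AcrAB, YdhE) carrying pUC18 or pVBS1 (abeS). CCCP, a proton motive force uncoupler, added to 25 μg/ml final after 20 min with substrate. Cells lysed; supernatant fluorescence read at excitation 530 nm, emission 600 nm. Relative fluorescence taken as accumulated EtBr. Mean plus SD of three independent experiments.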

SMILES: N=C(N)c1ccc(-c2cc3ccc(C(=N)N)cc3[nH]2)cc1 [DAPI]
- MIC [1]: 0.5 µg/mL (≈ 1.8 µM)
- MIC [2]: 2 µg/mL
- MIC [3]: 2 µg/mL (≈ 7.21 µM)
- MIC [4]: 0.5 µg/mL (≈ 1.8 µM)
- Ratio [5]: 4
- MIC [6]: 2 µg/mL (≈ 7.21 µM)
- Ratio [7]: 4

SMILES: C[C@@H](O)[C@H]1C(=O)N2C(C(=O)O)=C(SCCNC=N)C[C@H]12
- Activity [4]: inactive

SMILES: CCn1cc(C(=O)O)c(=O)c2cc(F)c(N3CCNCC3)cc21 [NORFLOXACIN]
- MIC [1]: 0.06 µg/mL (≈ 0.188 µM)
- MIC [8]: 0.001 µg/mL
- MIC [2]: 0.12 µg/mL
- MIC [9]: 0.001 µg/mL
- MIC [3]: 512 µg/mL (≈ 1600 µM)
- MIC [4]: 256 µg/mL (≈ 802 µM)
- Ratio [5]: 2
- MIC [6]: > 128 µg/mL
- Ratio [7]: 2

SMILES: CC(C)(O/N=C(\C(=O)N[C@@H]1C(=O)N2C(C(=O)[O-])=C(C[n+]3ccccc3)CS[C@H]12)c1csc(N)n1)C(=O)O
- Activity [4]: inactive

SMILES: CO[C@@H]1[C@@H](OC(N)=O)[C@@H](O)[C@H](Oc2ccc3c(O)c(NC(=O)c4ccc(O)c(CC=C(C)C)c4)c(=O)oc3c2C)OC1(C)C [NOVOBIOCIN]
- MIC [1]: 4 µg/mL (≈ 6.53 µM)
- MIC [8]: < 0.5 µg/mL
- MIC [2]: 20 µg/mL
- MIC [9]: < 0.5 µg/mL
- MIC [3]: 120 µg/mL (≈ 196 µM)
- MIC [4]: 40 µg/mL (≈ 65.3 µM)
- Ratio [5]: 3
- MIC [6]: 84 µg/mL (≈ 137 µM)
- Ratio [7]: 5

SMILES: CN(C)c1ccc2cc3ccc(N(C)C)cc3nc2c1 [ACRIDINE ORANGE]
- MIC [1]: 16 µg/mL (≈ 60.3 µM)
- MIC [2]: 80 µg/mL
- MIC [3]: 200 µg/mL (≈ 754 µM)
- MIC [4]: 50 µg/mL (≈ 188 µM)
- Ratio [5]: 4
- MIC [6]: 125 µg/mL (≈ 471 µM)
- Ratio [7]: 5

SMILES: N#CC(C#N)=NNc1cccc(Cl)c1
- inhibition [10]: Active

SMILES: C[C@H](CCC(=O)O)[C@H]1CC[C@H]2[C@@H]3CC[C@@H]4C[C@H](O)CC[C@]4(C)[C@H]3C[C@H](O)[C@]12C [DEOXYCHOLIC ACID]
- MIC [1]: 125 µg/mL (≈ 318 µM)
- MIC [8]: < 0.25 µg/mL
- MIC [2]: 3120 µg/mL
- MIC [9]: 5 µg/mL
- MIC [3]: > 2050 µg/mL
- MIC [4]: 128 µg/mL (≈ 326 µM)
- Ratio [5]: >16
- MIC [6]: 512 µg/mL (≈ 1300 µM)
- Ratio [7]: 25

SMILES: [Cl-].c1ccc([P+](c2ccccc2)(c2ccccc2)c2ccccc2)cc1 [TETRAPHENYLPHOSPHONIUM CHLORIDE]
- MIC [1]: 8 µg/mL
- MIC [8]: 0.25 µg/mL
- MIC [2]: 16 µg/mL
- MIC [9]: 0.25 µg/mL
- MIC [3]: 1500 µg/mL
- MIC [4]: 300 µg/mL
- Ratio [5]: 5
- MIC [6]: > 500 µg/mL
- Ratio [7]: 2

SMILES: CC[C@H]1OC(=O)[C@H](C)[C@@H](O[C@H]2C[C@@](C)(OC)[C@@H](O)[C@H](C)O2)[C@H](C)[C@@H](O[C@@H]2O[C@H](C)C[C@H](N(C)C)[C@H]2O)[C@](C)(O)C[C@@H](C)C(=O)[C@H](C)[C@@H](O)[C@]1(C)O [ERYTHROMYCIN]
- MIC [1]: 4 µg/mL (≈ 5.45 µM)
- MIC [8]: < 0.05 µg/mL
- MIC [2]: 24 µg/mL
- MIC [9]: 0.25 µg/mL
- MIC [3]: 64 µg/mL (≈ 87.2 µM)
- MIC [4]: 8 µg/mL (≈ 10.9 µM)
- Ratio [5]: 8
- MIC [6]: 32 µg/mL (≈ 43.6 µM)
- Ratio [7]: 6

SMILES: NCC[C@H](O)C(=O)N[C@@H]1C[C@H](N)[C@@H](O[C@H]2O[C@H](CN)[C@@H](O)[C@H](O)[C@H]2O)[C@H](O)[C@H]1O[C@H]1O[C@H](CO)[C@@H](O)[C@H](N)[C@H]1O [AMIKACIN]
- MIC [1]: 1 µg/mL (≈ 1.71 µM)
- MIC [8]: 0.15 µg/mL
- MIC [2]: 2 µg/mL
- MIC [9]: 0.15 µg/mL
- MIC [3]: 256 µg/mL (≈ 437 µM)
- MIC [4]: 256 µg/mL (≈ 437 µM)
- Ratio [5]: 1
- MIC [6]: 256 µg/mL (≈ 437 µM)
- Ratio [7]: 2

SMILES: CCn1cc(C(=O)O)c(=O)c2ccc(C)nc21 [NALIDIXIC ACID]
- MIC [1]: 1 µg/mL (≈ 4.31 µM)
- MIC [2]: 1 µg/mL
- MIC [3]: 256 µg/mL (≈ 1100 µM)
- MIC [4]: 128 µg/mL (≈ 551 µM)
- Ratio [5]: 2
- MIC [6]: 256 µg/mL (≈ 1100 µM)
- Ratio [7]: 1

SMILES: COc1cc(Cc2cnc(N)nc2N)cc(OC)c1OC [TRIMETHOPRIM]
- MIC [1]: 0.125 µg/mL (≈ 0.431 µM)
- MIC [2]: 0.2 µg/mL
- MIC [3]: 64 µg/mL (≈ 220 µM)
- MIC [4]: 64 µg/mL (≈ 220 µM)
- Ratio [5]: 1
- MIC [6]: 64 µg/mL (≈ 220 µM)
- Ratio [7]: 2

SMILES: CCBr [BROMOETHANE]
- MIC [1]: 2 µg/mL (≈ 18.4 µM)
- MIC [2]: 8 µg/mL
- MIC [3]: 1020 µg/mL (≈ 9400 µM)
- MIC [4]: 128 µg/mL (≈ 1170 µM)
- Ratio [5]: 8
- MIC [6]: > 512 µg/mL
- Ratio [7]: 4

SMILES: C[C@@H](O)[C@H]1C(=O)N2C(C(=O)O)=C(S[C@@H]3CN[C@H](C(=O)N(C)C)C3)[C@H](C)[C@H]12
- Activity [4]: inactive

SMILES: C[n+]1ccc(-c2cc[n+](C)cc2)cc1.[Cl-].[Cl-] [PARAQUAT DICHLORIDE]
- MIC [1]: 64 µg/mL
- MIC [8]: < 2.5 µg/mL
- MIC [2]: 128 µg/mL
- MIC [9]: < 2.5 µg/mL
- MIC [3]: 800 µg/mL
- MIC [4]: 400 µg/mL
- Ratio [5]: 2
- MIC [6]: 800 µg/mL
- Ratio [7]: 2

SMILES: O=C(N[C@H](CO)[C@H](O)c1ccc([N+](=O)[O-])cc1)C(Cl)Cl [CHLORAMPHENICOL]
- MIC [1]: 0.2 µg/mL (≈ 0.619 µM)
- MIC [2]: 0.2 µg/mL
- MIC [3]: 256 µg/mL (≈ 792 µM)
- MIC [4]: 64 µg/mL (≈ 198 µM)
- Ratio [5]: 4
- MIC [6]: 128 µg/mL (≈ 396 µM)
- Ratio [7]: 1

SMILES: CO[C@H]1/C=C/O[C@@]2(C)Oc3c(C)c(O)c4c(O)c(c(/C=N/N5CCN(C)CC5)c(O)c4c3C2=O)NC(=O)/C(C)=C\C=C\[C@H](C)[C@H](O)[C@@H](C)[C@@H](O)[C@@H](C)[C@H](OC(C)=O)[C@@H]1C [RIFAMPIN]
- MIC [3]: 2 µg/mL (≈ 2.43 µM)
- MIC [4]: 2 µg/mL (≈ 2.43 µM)
- MIC [6]: 2 µg/mL (≈ 2.43 µM)

SMILES: N=C(NCCCCCCNC(=N)NC(=N)Nc1ccc(Cl)cc1)NC(=N)Nc1ccc(Cl)cc1 [CHLORHEXIDINE]
- MIC [1]: 2 µg/mL (≈ 3.96 µM)
- MIC [2]: 4 µg/mL
- MIC [3]: 32 µg/mL (≈ 63.3 µM)
- MIC [4]: 16 µg/mL (≈ 31.7 µM)
- Ratio [5]: 2
- MIC [6]: 32 µg/mL (≈ 63.3 µM)
- Ratio [7]: 2

SMILES: COC(=O)c1ccccc1-c1c2ccc(=N)cc-2oc2cc(N)ccc12.Cl [RHODAMINE123]
- MIC [1]: 8 µg/mL
- MIC [2]: 32 µg/mL
- MIC [3]: 128 µg/mL
- MIC [4]: 64 µg/mL
- Ratio [5]: 2
- MIC [6]: 128 µg/mL
- Ratio [7]: 4

SMILES: CN(C)[C@@H]1C(O)=C(C(N)=O)C(=O)[C@@]2(O)C(O)=C3C(=O)c4c(O)cccc4[C@@](C)(O)[C@H]3C[C@@H]12 [TETRACYCLINE]
- MIC [1]: 0.5 µg/mL (≈ 1.13 µM)
- MIC [2]: 1 µg/mL
- MIC [3]: 64 µg/mL (≈ 144 µM)
- MIC [4]: 64 µg/mL (≈ 144 µM)
- Ratio [5]: 1
- MIC [6]: 64 µg/mL (≈ 144 µM)
- Ratio [7]: 2

SMILES: CCCCCCCCCCCCOS(=O)(=O)[O-].[Na+] [SODIUM LAURYL SULFATE]
- MIC [1]: 50 µg/mL
- MIC [8]: < 5 µg/mL
- MIC [2]: 800 µg/mL
- MIC [9]: < 5 µg/mL
- MIC [3]: > 256 µg/mL
- MIC [4]: 16 µg/mL
- Ratio [5]: >16
- MIC [6]: 128 µg/mL
- Ratio [7]: 16
